This is an account of results in the RNAGym collection of RNA variant scans (doi:10.1126/science.aae0568).

This sample holds only a part of the variants without activity.

B1: tRNA (parent)
chain: GUUCCGUUGGCGUAAUGGUAACGCGUCUCCCUCCUAAGGAGAAGACUGCGGGUUCGAGUCCCGUACGGAACG

In the data set the parent is B1. The data set can be described thus: yeast fitness relative to wild type (ratio to wild type); higher = fitter; tRNA-Arg(CCU), competitive growth, 37 C, YPD. Put shortly: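 Start and end populations of a pooled competition were compared by 100-nucleotide paired-end sequencing of gene amplicons. The Saccharomyces cerevisiae strains carried tRNA-Arg(CCU) gene variants at the native genomic locus, synthesised with a 3% per-site mutation rate at 69 sites, and competed in YPD at 37°C for 24 hours in six parallel replicates. Darwinian fitness relative to wild type was based on the change in genotype frequencies. Genotypes required ≥ 100 starting reads, and estimates < 0.5 were set to 0.5.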
Turning to U7A A42G C46A C55G, the yeast fitness was not above 0.5.

Turning to U7A A20G C31A, the yeast fitness was not above 0.5.

Turning to G6C G63A, the yeast fitness came to 0.911.

On to G6C G63C, for which the yeast fitness is 0.689.

Regarding U7A A45U C60A, the yeast fitness is not above 0.5.

As for U7A C11U A40G A42U C62A, the yeast fitness is not above 0.5.

In the case of U7A C24U C30U C31G A57G, the yeast fitness is not above 0.5.

For the variant U7A A45C C66U, the yeast fitness turned out to be 0.535.

G6C G12A G58C C61U A69C: the yeast fitness is not above 0.5.

On to G6C G12A A37C G51A U53C C62A, for which the yeast fitness is not above 0.5.

As to U7A A36U C55U A65U, the yeast fitness was determined as 0.555.

For the variant U7A A20G C31U A57C A65U, the yeast fitness is not above 0.5.

With G6C G12A U35A, the yeast fitness was found to be 0.55.

For the variant G6C G51A A70G, the yeast fitness is not above 0.5.

On to G6C G25C A40U A65C, for which the yeast fitness was not above 0.5.

As for U7A A14C A20G, the yeast fitness is not above 0.5.

For the variant G6C U13G G18A G48C G68U, the yeast fitness is not above 0.5.

Regarding U7A A20C U28C G58C, the yeast fitness was found to be 0.647.

Take U7A A20C U59A A65C: the yeast fitness amounted to 0.662.

Consider U7A A20C G68C, for which the yeast fitness was 0.539.

Take G6C G41A A45U: the yeast fitness was not above 0.5.

G6C G17A C30U A42C A43G: the yeast fitness was not above 0.5.

Consider G6C U35A G44C C60A, for which the yeast fitness was not above 0.5.

Regarding G6C G10A U16G C24U G50C, the yeast fitness was 0.609.

Regarding U7A A20U G23C U26A C33A A57U, the yeast fitness was not above 0.5.

Consider U7A A37G, for which the yeast fitness amounted to 0.585.

On to U7A A37U, for which the yeast fitness turned out to be 0.696.

In the case of G6C U8C C11U G39C C55A, the yeast fitness was not above 0.5.

Turning to G6C U8C A43U U59C, the yeast fitness is not above 0.5.

Take G6C G18A G51C A65C: the yeast fitness was not above 0.5.

On to U7A A43C G48A A57C G68U, for which the yeast fitness was not above 0.5.

Regarding G6C G25A A37U A42G, the yeast fitness was not above 0.5.

With G6C U7C G9C C49U, the yeast fitness was not above 0.5.

Turning to U7A A20G G23A A40G U47C A70C, the yeast fitness was not above 0.5.

As for G6C G17C C27U A40U C60U, the yeast fitness is not above 0.5.

Take G6C G25A A37U: the yeast fitness was not above 0.5.

For G6C G9A, the yeast fitness came out at 1.03.

In the case of G6C U7G C24U C27A C60U, the yeast fitness was not above 0.5.

Regarding U7A A21G, the yeast fitness turned out to be 0.738.

Consider U7A A21C, for which the yeast fitness was 0.54.

Take G6C G41C A45G G63A C66G G67C: the yeast fitness was not above 0.5.

For G6C U8C C33U A43G G58A C60U, the yeast fitness is not above 0.5.

With U7A A15U U53C, the yeast fitness is not above 0.5.

As to U7A C11A C33U C55G G56A, the yeast fitness is 0.838.

Turning to G6C G58C U64A, the yeast fitness came to 0.529.

G6C G50A: the yeast fitness was determined as 0.865.

U7A A21G C30G A36G C46G C66U: the yeast fitness is not above 0.5.

For G6C U54C C66A, the yeast fitness was found to be 0.6.

For the variant G6C G18C C22U C34G A36U G56C G63A, the yeast fitness is not above 0.5.

Regarding U7A A20U G52A, the yeast fitness is not above 0.5.

Turning to U7A A20G C46G, the yeast fitness was found to be 0.507.

For U7A A20G G23A U26G G50U, the yeast fitness was not above 0.5.

For G6C G41C C49G U54C U59G G63A C66U, the yeast fitness was not above 0.5.

On to U7A A15U A40G G68C, for which the yeast fitness is 0.514.

Consider U7A A57C, for which the yeast fitness was found to be 0.54.

Take U7A A57G: the yeast fitness was determined as 0.759.

For the variant G6C U8C C22U, the yeast fitness is 0.526.

Turning to U7A A21C U54C C61G, the yeast fitness was not above 0.5.

For the variant U7A A36U A45G U47A, the yeast fitness was not above 0.5.

With U7A C24G C29G C30U A40C, the yeast fitness is 0.96.

U7A A21U C27G C33G A45U: the yeast fitness is 0.506.

Turning to U7A A21C C29U A37G C55U, the yeast fitness stood at 0.568.

As to G6C G23A, the yeast fitness is 0.893.

As to G6U G44C G56C, the yeast fitness was not above 0.5.

For U7A A37U C62A, the yeast fitness worked out at 0.571.

Regarding G6C G9A A21U U28G C34U G63A, the yeast fitness was not above 0.5.

With U7A C11A A20G G23A U26G G50A G52A C60U C61G, the yeast fitness was not above 0.5.

Regarding G6C U8C G56A, the yeast fitness worked out at 0.672.

As for G6C G25A, the yeast fitness was found to be 1.17.

For the variant G6C G25C, the yeast fitness was found to be 0.971.

Turning to U7A A21G C30G, the yeast fitness was not above 0.5.

As for G6C G17A A36C C62G, the yeast fitness was determined as 0.536.

As for G6C G12C U47A, the yeast fitness is not above 0.5.

With G6C U32C, the yeast fitness was found to be 0.994.

Regarding U7A A20G C22A A40G G41C, the yeast fitness was not above 0.5.

U7A C24U A69U: the yeast fitness was not above 0.5.

Consider U7A C11A A21C C29U C49U G56A, for which the yeast fitness was not above 0.5.

In the case of U7A A20G G23A U26G G67A, the yeast fitness was not above 0.5.

For G6U C33U, the yeast fitness was determined as 0.562.

In the case of U7A C24U C33A G50A A65C, the yeast fitness is not above 0.5.

As for U7A A45G C61A A70G, the yeast fitness was not above 0.5.

As for G6C G41C, the yeast fitness came out at 0.671.

On to U7A C11U A36U C62U C66U, for which the yeast fitness was not above 0.5.

On to G6C G12A C27U G39C, for which the yeast fitness stood at 0.616.

Take U7A C11A A14C C34A: the yeast fitness was not above 0.5.

Take G6C U59C: the yeast fitness worked out at 0.656.

U7A A21C C33A A45U C62A: the yeast fitness was not above 0.5.

G6C U7C G12A C24U C29G G50C C66U: the yeast fitness was not above 0.5.

As to U7A A21U G41A C66A, the yeast fitness came to 0.684.

For G6C G9A A21U U28G C34U, the yeast fitness is not above 0.5.

For G6C U16C, the yeast fitness came out at 0.803.

In the case of G6C U16A, the yeast fitness amounted to 0.631.

As to G6C U16G, the yeast fitness was determined as 0.68.

With U7A A45C U47A G68A, the yeast fitness was not above 0.5.

Consider G6C G10C C11U G23A C24G C46G, for which the yeast fitness is not above 0.5.

Consider G6C G51A A65G C66U, for which the yeast fitness is not above 0.5.

Take U7A A21C C30U A42C G48C: the yeast fitness is not above 0.5.

Turning to G6C G10A G17A A36U G51C A69C, the yeast fitness was not above 0.5.

For G6C G17C U32G A40C G67A, the yeast fitness came out at 0.603.

For the variant G6C U13G C22A C34G C62A, the yeast fitness came to 0.59.

For the variant G6C U8C A20G G50A A57U, the yeast fitness is not above 0.5.

Take U7A A21U G41A U64A: the yeast fitness was not above 0.5.

On to G6C G17A U19G A69U, for which the yeast fitness was not above 0.5.

As for G6C U8C G41C, the yeast fitness was not above 0.5.

On to G6C G12C, for which the yeast fitness came out at 0.676.

For G6C G12A, the yeast fitness was 0.85.

In the case of G6C G12A A21G, the yeast fitness stood at 0.552.

As to G6C G17A A40U, the yeast fitness was not above 0.5.

Regarding U7A C22G A57G, the yeast fitness was not above 0.5.

Take U7A C22G A57U: the yeast fitness is not above 0.5.

Take G6C U7C A14G A20C A57C: the yeast fitness is not above 0.5.

Turning to G6C G18A, the yeast fitness was determined as 0.729.

Turning to G6C U32A A37U, the yeast fitness worked out at 0.583.

As to U7A C22A C30U C61U G67A G68U, the yeast fitness was not above 0.5.

On to G6C U8C A14G, for which the yeast fitness amounted to 0.522.

Regarding G6C G17A C24A U32C A45C C60A A69U, the yeast fitness was not above 0.5.

For G6C U8A C22U U59C, the yeast fitness was not above 0.5.

U7A A21U G41A: the yeast fitness was determined as 0.619.

As to G6C G44C G67U, the yeast fitness was 0.501.

With G6C G17A A36U C46A U53C C66A, the yeast fitness is not above 0.5.

For U7A A45G C61G, the yeast fitness is not above 0.5.

For the variant G6C U8C, the yeast fitness stood at 0.662.

As for U7A C11U U47A, the yeast fitness is not above 0.5.

Take G6U C11A U13A G52A C61U A69C: the yeast fitness amounted to 0.527.

For the variant G6C U8A C22U C61G, the yeast fitness was found to be 0.501.

As for U7A A40U C55G G63C, the yeast fitness is not above 0.5.

For the variant G6C G10A C27A C49U C66U, the yeast fitness was not above 0.5.

Consider G6C G48A, for which the yeast fitness was determined as 1.01.

With U7A A20G C49G G67A, the yeast fitness was not above 0.5.

Turning to G6C G52C C61A, the yeast fitness was not above 0.5.

Regarding G6C G41C C49G U59G G63A C66U, the yeast fitness worked out at 0.54.

As to G6C G17A C24A U32C A45C, the yeast fitness was not above 0.5.

On to U7A C24G C29G C30U A40C G68C, for which the yeast fitness turned out to be 0.663.

Take U7A C24G C33U G41C: the yeast fitness is not above 0.5.

For the variant G6C G10C, the yeast fitness is 0.649.

As to G6C U26C G68A, the yeast fitness was 0.537.

Take U7A C11G C31G U32C A43U: the yeast fitness was not above 0.5.

On to G6C G41A A45C A57C, for which the yeast fitness is not above 0.5.

As to U7A A15C A57G, the yeast fitness is not above 0.5.

Take G6C U7G: the yeast fitness was determined as 0.725.

On to U7A A43U G52C, for which the yeast fitness was not above 0.5.

As to U7A A14G A15C A36G A40U C46A G52C A70U, the yeast fitness is 0.649.

Turning to U7A A42C U47A G63C A69C, the yeast fitness is not above 0.5.

For the variant G6C C60G, the yeast fitness stood at 0.731.

For the variant U7A A36G A43G C62A, the yeast fitness was not above 0.5.

Regarding U7A A40U C61G G67U, the yeast fitness was not above 0.5.

Consider U7A C11U C22U G38C, for which the yeast fitness was not above 0.5.

In the case of G6C G12A U47A G51C A65G, the yeast fitness is not above 0.5.

U7A A14C C27U A45U G67A: the yeast fitness was not above 0.5.

For U7A A37C A43C, the yeast fitness was found to be 0.583.

G6C U26C A37U A43U: the yeast fitness was not above 0.5.

With G6C U13A A20U A21G A69U, the yeast fitness is not above 0.5.

Regarding U7A A65C, the yeast fitness is 0.917.

As for U7A A65G, the yeast fitness worked out at 1.03.

Take U7A C11A: the yeast fitness is not above 0.5.

As for U7A C11U, the yeast fitness turned out to be 0.686.

Take U7A C22G C24G U28C G56A A65U: the yeast fitness was not above 0.5.

In the case of G6U A21G A70G, the yeast fitness came out at 0.562.

U7A A36U A37U: the yeast fitness is 0.768.

Turning to U7A A36G, the yeast fitness amounted to 0.662.

U7A C11U A15G A65C: the yeast fitness is not above 0.5.

As to U7A A20G G68A, the yeast fitness is not above 0.5.

In the case of G6C G25C C29G G52A A69U, the yeast fitness was 0.527.

On to G6C G38C, for which the yeast fitness turned out to be 0.693.

As for G6C G48C A65U A70U, the yeast fitness was not above 0.5.

In the case of U7A A21U A65C, the yeast fitness was found to be 0.577.

Turning to U7A A45U, the yeast fitness is 0.672.
